Structures are written as SMILES. Where only a bound is given, the exact number is not on record here.

Data set [1] concerns the target T1, ATP-dependent translocase ABCB1 (Homo sapiens, UniProt P08183). The experiment in a line: Inhibition of ABCB1 in human A2780/ADR cells preincubated for 30 mins followed by calcein AM addition and measured at 60 secs time interval by fluorescence assay. In kind it is cell-based.
Data set [2] in a line: Growth inhibition of human A2780 cells incubated for 72 hrs by MTT assay. It counts as cell-based. The method in brief:
(§1)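 MTT-based cytotoxicity assay giving GI50 of the compound alone in each listed parental, selected or transfected cell line.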

Data set [3] has as its target T1, ATP-dependent translocase ABCB1. Nature of the data set: Reversal of ABCB1 (unknown origin)-mediated multidrug resistance in MDCK2 cells co-expressing MDR1 (unknown origin) assessed as resistance factor by measuring [GI50(resistant cell line without or with compound)/ GI50(sensitive cell line)] at 0.5 uM incubated for 72 hrs by MTT assay (reference value: 17). In kind it is cell-based. The method in brief: (§2)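 MDR reversal assay with daunorubicin at 10 nM–10 µM, alone or with test compound at 0.5, 1, 5 or 10 µM. Resistant cells were ABCB1-overexpressing A2780/ADR or MDCK II MDR1, with sensitive A2780 or MDCK II cells as comparators. Resistance factor = resistant GI50 / sensitive GI50. EC50 was derived from resistance factors versus modulator concentration. Values are from ≥3 experiments in duplicate ± SEM.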

Data set [4] shares this target. The experiment in a line: Reversal of ABCB1-mediated multidrug resistance in human A2780/ADR cells assessed as resistance factor by measuring [GI50(resistant cell line without or with compound)/ GI50(sensitive cell line)] at 1 uM incubated for 72 hrs by MTT assay (reference value: 49). It counts as cell-based. The method in brief: as §2
Data set [5] concerns the target T2, Multidrug resistance-associated protein 1 (Homo sapiens, UniProt P33527). Nature of the data set: Reversal of ABCC1-mediated multidrug resistance in human H69AR cells assessed as resistance factor by measuring [GI50(resistant cell line without or with compound)/ GI50(sensitive cell line)] at 10 uM incubated for 72 hrs by MTT assay (reference value: 8.2). It counts as cell-based.

For the next data set, the target named is ABCB1 (P-gp) (Homo sapiens, UniProt P08183). Nature of the data set: Inhibition of ABCB1 in human A2780/ADR cells at 10 uM preincubated for 30 mins followed by calcein AM addition and measured at 60 secs time interval by fluorescence assay relative to cyclosporine A. Particulars: probe calcein AM; call rule not given here. It counts as cell-based.
Data set [6] deals with T2, Multidrug resistance-associated protein 1. Nature of the data set: Reversal of ABCC1 (unknown origin)-mediated multidrug resistance in MDCK2 cells co-expressing MRP1 (unknown origin) assessed as resistance factor by measuring [GI50(resistant cell line without or with compound)/ GI50(sensitive cell line)] at 0.5 uM incubated for 72 hrs by MTT assay (reference value: 7). In kind it is cell-based.

Data set [7] is described as follows: Growth inhibition of human MCF7 cells incubated for 72 hrs by MTT assay. It counts as cell-based. The method in brief: as §1
In data set [8] the target is T3, Broad substrate specificity ATP-binding cassette transporter ABCG2 (Homo sapiens, UniProt Q9UNQ0).
T3 sequence (Q9UNQ0 whole entry): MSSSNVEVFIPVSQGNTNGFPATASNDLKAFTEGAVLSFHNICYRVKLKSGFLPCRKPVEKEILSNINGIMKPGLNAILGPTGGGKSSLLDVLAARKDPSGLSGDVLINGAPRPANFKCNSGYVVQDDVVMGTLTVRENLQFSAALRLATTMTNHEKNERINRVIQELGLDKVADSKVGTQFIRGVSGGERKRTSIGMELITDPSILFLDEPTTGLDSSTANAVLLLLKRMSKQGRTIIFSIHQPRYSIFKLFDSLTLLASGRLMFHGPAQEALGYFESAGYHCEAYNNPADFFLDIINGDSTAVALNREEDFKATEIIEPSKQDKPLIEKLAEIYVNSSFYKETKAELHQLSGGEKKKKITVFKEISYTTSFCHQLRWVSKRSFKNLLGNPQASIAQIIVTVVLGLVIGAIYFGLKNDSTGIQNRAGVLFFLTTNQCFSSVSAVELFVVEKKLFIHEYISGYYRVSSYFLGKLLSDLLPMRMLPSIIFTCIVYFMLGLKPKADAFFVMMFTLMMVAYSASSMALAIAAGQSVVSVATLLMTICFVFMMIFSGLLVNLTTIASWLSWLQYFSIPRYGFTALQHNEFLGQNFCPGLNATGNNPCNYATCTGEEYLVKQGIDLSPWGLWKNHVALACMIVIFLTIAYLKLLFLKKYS
The experiment in a line: Non-competitive inhibition of ABCG2 (unknown origin)-mediated pheophorbide A transport in MDCK2 cells co-expressing BCRP (unknown origin) at 0.178 to 1 uM by Lineweaver-Burk plot analysis. It counts as cell-based. The method in brief: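 Lineweaver-Burk kinetics of ABCG2-mediated pheophorbide A transport in transfected MDCK II BCRP cells. Pheophorbide A was used at 0.5, 0.6, 0.8, 1.0 and 1.5 µM. Inhibitor was used at 0.178, 0.316, 0.562 and 1.00 µM, with a zero-inhibitor control.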

A short description of data set [9]: Growth inhibition of human A2780/ADR cells incubated for 72 hrs by MTT assay. In kind it is cell-based. The method in brief:
as §1

The nature of data set [10]: Growth inhibition of MDCK2 cells co-expressing MRP1 (unknown origin) incubated for 72 hrs by MTT assay. It counts as cell-based, Canis lupus familiaris, MDCK-II. The note with it: dog. The method in brief:
as §1

The target of data set [11] is T2, Multidrug resistance-associated protein 1. Nature of the data set: Reversal of ABCC1 (unknown origin)-mediated multidrug resistance in MDCK2 cells co-expressing MRP1 (unknown origin) assessed as resistance factor by measuring [GI50(resistant cell line without or with compound)/ GI50(sensitive cell line)] at 5 uM incubated for 72 hrs by MTT assay (reference value: 7). In kind it is cell-based.

T2 sequence (P33527 whole entry): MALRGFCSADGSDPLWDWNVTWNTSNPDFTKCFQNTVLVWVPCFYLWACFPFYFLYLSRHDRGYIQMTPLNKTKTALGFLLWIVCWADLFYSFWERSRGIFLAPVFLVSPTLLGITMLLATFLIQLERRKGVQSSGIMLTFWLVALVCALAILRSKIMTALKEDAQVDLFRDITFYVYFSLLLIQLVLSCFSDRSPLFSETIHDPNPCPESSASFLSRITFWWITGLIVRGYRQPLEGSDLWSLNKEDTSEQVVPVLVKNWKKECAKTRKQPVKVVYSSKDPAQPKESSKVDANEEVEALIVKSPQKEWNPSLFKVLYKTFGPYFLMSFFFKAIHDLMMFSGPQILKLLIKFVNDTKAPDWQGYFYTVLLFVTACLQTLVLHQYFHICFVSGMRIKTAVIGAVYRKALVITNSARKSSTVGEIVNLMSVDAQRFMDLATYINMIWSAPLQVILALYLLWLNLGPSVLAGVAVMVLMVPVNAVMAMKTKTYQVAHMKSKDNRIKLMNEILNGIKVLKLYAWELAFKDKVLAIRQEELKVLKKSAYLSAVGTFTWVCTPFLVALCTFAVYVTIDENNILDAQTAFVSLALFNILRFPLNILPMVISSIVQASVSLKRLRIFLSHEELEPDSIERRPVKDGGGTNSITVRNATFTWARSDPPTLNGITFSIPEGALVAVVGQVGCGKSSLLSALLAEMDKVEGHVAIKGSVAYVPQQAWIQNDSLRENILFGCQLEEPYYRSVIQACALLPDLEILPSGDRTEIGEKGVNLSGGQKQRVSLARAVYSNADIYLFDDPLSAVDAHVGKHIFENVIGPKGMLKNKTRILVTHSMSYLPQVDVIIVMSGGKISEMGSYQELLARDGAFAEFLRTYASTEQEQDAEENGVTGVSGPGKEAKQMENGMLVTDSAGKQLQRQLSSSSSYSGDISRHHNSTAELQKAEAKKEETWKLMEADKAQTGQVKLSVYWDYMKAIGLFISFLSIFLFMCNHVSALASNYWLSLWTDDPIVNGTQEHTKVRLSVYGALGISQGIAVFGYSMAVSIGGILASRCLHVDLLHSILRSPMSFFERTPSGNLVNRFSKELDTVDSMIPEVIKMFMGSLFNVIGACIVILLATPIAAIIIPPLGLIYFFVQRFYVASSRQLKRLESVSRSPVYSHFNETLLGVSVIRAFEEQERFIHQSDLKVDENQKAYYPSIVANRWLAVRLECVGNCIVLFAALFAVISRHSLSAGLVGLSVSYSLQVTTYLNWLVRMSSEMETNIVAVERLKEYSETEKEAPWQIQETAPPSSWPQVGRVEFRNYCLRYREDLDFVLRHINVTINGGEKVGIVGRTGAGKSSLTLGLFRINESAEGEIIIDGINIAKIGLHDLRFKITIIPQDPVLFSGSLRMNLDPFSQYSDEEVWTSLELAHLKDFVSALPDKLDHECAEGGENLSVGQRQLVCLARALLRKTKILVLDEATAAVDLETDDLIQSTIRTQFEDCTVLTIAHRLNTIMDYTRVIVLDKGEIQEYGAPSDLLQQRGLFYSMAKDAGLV
T1 sequence (P08183 whole entry): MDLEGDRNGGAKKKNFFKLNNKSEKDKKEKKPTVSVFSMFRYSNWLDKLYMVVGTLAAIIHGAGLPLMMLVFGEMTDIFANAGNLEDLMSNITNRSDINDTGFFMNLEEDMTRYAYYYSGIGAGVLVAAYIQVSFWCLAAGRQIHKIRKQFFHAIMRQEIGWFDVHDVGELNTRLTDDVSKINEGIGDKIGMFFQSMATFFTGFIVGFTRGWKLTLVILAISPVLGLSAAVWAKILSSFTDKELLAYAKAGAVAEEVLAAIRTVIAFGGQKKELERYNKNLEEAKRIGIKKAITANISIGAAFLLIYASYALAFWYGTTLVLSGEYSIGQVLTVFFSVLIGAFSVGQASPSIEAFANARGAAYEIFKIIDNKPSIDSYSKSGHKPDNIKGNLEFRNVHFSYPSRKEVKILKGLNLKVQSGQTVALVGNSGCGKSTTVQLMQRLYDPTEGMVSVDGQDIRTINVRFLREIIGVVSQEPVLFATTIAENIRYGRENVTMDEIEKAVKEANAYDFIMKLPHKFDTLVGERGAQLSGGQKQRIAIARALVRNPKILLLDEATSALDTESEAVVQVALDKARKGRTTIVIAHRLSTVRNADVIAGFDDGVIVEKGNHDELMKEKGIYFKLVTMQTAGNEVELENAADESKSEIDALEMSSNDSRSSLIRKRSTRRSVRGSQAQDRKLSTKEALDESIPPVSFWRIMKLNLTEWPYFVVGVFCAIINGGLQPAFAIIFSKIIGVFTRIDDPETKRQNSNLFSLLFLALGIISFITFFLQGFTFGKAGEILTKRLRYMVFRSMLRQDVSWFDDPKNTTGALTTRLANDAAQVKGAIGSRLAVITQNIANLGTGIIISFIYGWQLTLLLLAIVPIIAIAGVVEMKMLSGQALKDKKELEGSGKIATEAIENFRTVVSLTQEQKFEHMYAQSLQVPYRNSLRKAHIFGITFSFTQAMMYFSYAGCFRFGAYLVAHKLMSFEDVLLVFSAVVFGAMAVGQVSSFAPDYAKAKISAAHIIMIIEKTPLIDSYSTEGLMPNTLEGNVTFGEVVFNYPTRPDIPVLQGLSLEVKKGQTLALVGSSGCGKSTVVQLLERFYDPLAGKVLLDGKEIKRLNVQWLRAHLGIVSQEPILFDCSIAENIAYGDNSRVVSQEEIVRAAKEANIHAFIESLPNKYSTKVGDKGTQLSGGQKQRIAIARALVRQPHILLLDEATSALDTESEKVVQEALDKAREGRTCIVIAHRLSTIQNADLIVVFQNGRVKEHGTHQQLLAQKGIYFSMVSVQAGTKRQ
Sequence of ABCB1 (P-gp) (P08183 whole entry): as above

`CC1CCc2c(sc3nc(-c4cccnc4)nc(N4CCN(C(C(N)=O)c5ccccc5)CC4)c23)C1` (configuration not stated): in data set [1], the concentration for half-maximal inhibition (IC50) is 1.73 µM. Moreover, the GI50 at 72 h is 24.6 µM in data set [2], 57.8 µM in [7], 25.8 µM in data set [9] and 42.4 µM in data set [10]. For the same compound, the RatioGI50 is on record as 7.1 in data set [3]; 20 in data set [4]; 3 in [5]; 4.7 in data set [6]; 2.2 in data set [11]. The inhibition at 1 min, 10 µM on ABCB1 (P-gp) is no less than 20%. In addition, in data set [8], the “inhibition (INH)” value was “Active”.

These data come from ChEMBL document CHEMBL4350954, “Identification of Thienopyrimidine Scaffold as an Inhibitor of the ABC Transport Protein ABCC1 (MRP1) and Related Transporters Using a Combined Virtual Screening Approach” (J Med Chem, 2019).
